Where “and” joins values, the source holds several entries; their conditions need not be identical. Equal values may be shown once.
System: Fibroblast
Experiment: Multiplex assay against human fibroblast
Type: toxicity, cell-based
Method in brief: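 Four dyes were applied at seeding to live cells: Hoechst33342, BioTracker Green Microtubule Cytoskeleton Dye, MitoTracker Red and Annexin V Alexa Fluor 680. Imaging after compound addition used a CQ1 microscope at 37°C and 5% CO2. CellPathfinder machine-learning gating then sorted cells into Hoechst high-intensity objects or normal cells, normal cells into healthy, pyknosed or fragmented nuclei, and pyknosed cells into mitotic or apoptotic, with tubulin, mitochondrial-mass and membrane-permeability phenotypes given as per cents of healthy-nucleus cells.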

[1] = 12 h, 1 µM, compound concentration 1 uM, replicate 1
[2] = 12 h, 1 µM, compound concentration 1 uM, replicate 2
[3] = 12 h, 10 µM, compound concentration 10 uM, replicate 1
[4] = 12 h, 10 µM, compound concentration 10 uM, replicate 2
[5] = 24 h, 1 µM, compound concentration 1 uM, replicate 1
[6] = 24 h, 1 µM, compound concentration 1 uM, replicate 2
[7] = 24 h, 10 µM, compound concentration 10 uM, replicate 1
[8] = 24 h, 10 µM, compound concentration 10 uM, replicate 2
[9] = 48 h, 1 µM, compound concentration 1 uM, replicate 1
[10] = 48 h, 1 µM, compound concentration 1 uM, replicate 2
[11] = 48 h, 10 µM, compound concentration 10 uM, replicate 1
[12] = 48 h, 10 µM, compound concentration 10 uM, replicate 2

## CS(=O)(=O)N1CCCC(NC(=O)[C@H](CCC2CCCCC2)NC(=O)c2ccc(CNc3ncnc4c3nnn4-c3ccccc3)cc2)C1 (stereo not given in full) [SR-301]
[1]
  Population Apoptotic (%): 58% and 60% and 56%
  Population Fragmented Nuclei (%): 22% and 18% and 20%
  Population Healthy Nuclei (%): 31% and 27% and 35%
  Population Hoechst High Intensity Objects (%): 21% and 15% and 12%
  Population Membrane Permeable-Phenotype (%): 16% and 32% and 28%
  Population Mitochondria Different-Phenotype (%): 13% and 12% and 26%
  Population Mitotic Cells (%): 41% and 39% and 43%
  Population Normal (%): 78% and 84% and 87%
  Population Pyknosed Nuclei (%): 46% and 53% and 44%
  Population Tubulin-Different-Phenotype (%): 47% and 61% and 57%
  Total Cell Count: 146 and 134
[2]
  Population Apoptotic (%): 25% and 63% and 33%
  Population Fragmented Nuclei (%): 14% and 11% and 7%
  Population Healthy Nuclei (%): 81% and 70% and 89%
  Population Mitochondria Different-Phenotype (%): 20% and 14% and 10%
  Population Mitotic Cells (%): 75% and 36% and 66%
  Population Normal (%): 80% and 86% and 94%
  Population Tubulin-Different-Phenotype (%): 21% and 19% and 12%
  Total Cell Count: 135 and 58 and 69
[3]
  Population Apoptotic (%): 94% and 85% and 73%
  Population Fragmented Nuclei (%): 34% and 37% and 21%
  Population Healthy Nuclei (%): 20% and 17% and 28%
  Population Hoechst High Intensity Objects (%): 19% and 17% and 12%
  Population Membrane Permeable-Phenotype (%): 36% and 16% and 19%
  Population Mitochondria Different-Phenotype (%): 20% and 25% and 36%
  Population Normal (%): 80% and 82% and 87%
  Population Pyknosed Nuclei (%): 45% and 44% and 50%
  Population Tubulin-Different-Phenotype (%): 32% and 48% and 51%
  Total Cell Count: 153 and 216 and 163
[4]
  Population Apoptotic (%): 80% and 75% and 41%
  Population Fragmented Nuclei (%): 39% and 27%
  Population Healthy Nuclei (%): 25% and 58%
  Population Membrane Permeable-Phenotype (%): 61% and 54% and 30%
  Population Mitochondria Different-Phenotype (%): 66% and 54% and 34%
  Population Mitotic Cells (%): 20% and 25% and 58%
  Population Normal (%): 89% and 95% and 97%
  Population Pyknosed Nuclei (%): 39% and 47% and 20%
  Population Tubulin-Different-Phenotype (%): 55% and 54% and 34%
  Total Cell Count: 89 and 86 and 105
[5]
  Population Apoptotic (%): 58% and 59% and 61%
  Population Fragmented Nuclei (%): 20% and 24% and 25%
  Population Healthy Nuclei (%): 39% and 33% and 42%
  Population Hoechst High Intensity Objects (%): 18% and 10%
  Population Membrane Permeable-Phenotype (%): 35% and 23% and 20%
  Population Mitochondria Different-Phenotype (%): 17% and 9% and 18%
  Population Mitotic Cells (%): 41% and 40% and 38%
  Population Normal (%): 81% and 89%
  Population Pyknosed Nuclei (%): 41% and 42% and 31%
  Population Tubulin-Different-Phenotype (%): 53% and 66% and 52%
  Total Cell Count: 123 and 142 and 153
[6]
  Population Fragmented Nuclei (%): 12% and 7%
  Population Healthy Nuclei (%): 78% and 80% and 86%
  Population Membrane Permeable-Phenotype (%): 7% and 6% and 3%
  Population Mitochondria Different-Phenotype (%): 20% and 10% and 8%
  Population Mitotic Cells (%): 87% and 60% and 55%
  Population Normal (%): 80% and 95% and 96%
  Population Pyknosed Nuclei (%): 9% and 12% and 6%
  Population Tubulin-Different-Phenotype (%): 13% and 26% and 14%
  Total Cell Count: 148 and 64 and 84
[7]
  Population Apoptotic (%): 84% and 87%
  Population Fragmented Nuclei (%): 31% and 40% and 42%
  Population Healthy Nuclei (%): 24% and 22%
  Population Hoechst High Intensity Objects (%): 20% and 15% and 21%
  Population Membrane Permeable-Phenotype (%): 23% and 21% and 17%
  Population Mitochondria Different-Phenotype (%): 43% and 48% and 34%
  Population Mitotic Cells (%): 15% and 12%
  Population Normal (%): 79% and 84% and 78%
  Population Pyknosed Nuclei (%): 43% and 36% and 35%
  Population Tubulin-Different-Phenotype (%): 63% and 53% and 68%
  Total Cell Count: 154 and 214 and 166
[8]
  Population Apoptotic (%): 91% and 94% and 89%
  Population Fragmented Nuclei (%): 25% and 32% and 19%
  Population Hoechst High Intensity Objects (%): 9%
  Population Mitotic Cells (%): 8% and 5% and 10%
  Population Normal (%): 90%
  Population Pyknosed Nuclei (%): 49% and 50% and 21%
  Total Cell Count: 98 and 89 and 110
[9]
  Population Apoptotic (%): 75% and 70%
  Population Fragmented Nuclei (%): 38% and 39% and 30%
  Population Healthy Nuclei (%): 46% and 41%
  Population Hoechst High Intensity Objects (%): 25% and 18%
  Population Membrane Permeable-Phenotype (%): 32% and 27% and 25%
  Population Mitochondria Different-Phenotype (%): 8% and 9% and 10%
  Population Mitotic Cells (%): 25% and 30%
  Population Normal (%): 74% and 81%
  Population Pyknosed Nuclei (%): 16% and 19% and 23%
  Population Tubulin-Different-Phenotype (%): 43% and 48% and 50%
  Total Cell Count: 135 and 127 and 148
[10]
  Population Apoptotic (%): 100% and 60%
  Population Fragmented Nuclei (%): 19% and 21% and 22%
  Population Healthy Nuclei (%): 80% and 73% and 75%
  Population Hoechst High Intensity Objects (%): 8% and 7% and 5%
  Population Membrane Permeable-Phenotype (%): 20% and 15% and 13%
  Population Mitochondria Different-Phenotype (%): 3% and 1%
  Population Normal (%): 91% and 92% and 94%
  Population Pyknosed Nuclei (%): 0% and 4% and 1%
  Population Tubulin-Different-Phenotype (%): 39% and 17% and 40%
  Total Cell Count: 131 and 116 and 118
[11]
  Population Apoptotic (%): 85% and 83% and 92%
  Population Fragmented Nuclei (%): 41% and 44% and 50%
  Population Healthy Nuclei (%): 22% and 29% and 25%
  Population Hoechst High Intensity Objects (%): 20% and 26%
  Population Membrane Permeable-Phenotype (%): 32% and 23%
  Population Mitochondria Different-Phenotype (%): 40% and 48% and 30%
  Population Mitotic Cells (%): 15% and 16% and 7%
  Population Normal (%): 79% and 73%
  Population Pyknosed Nuclei (%): 35% and 25%
  Population Tubulin-Different-Phenotype (%): 48% and 44% and 53%
  Total Cell Count: 141 and 195
[12]
  Population Apoptotic (%): 84% and 100% and 94%
  Population Fragmented Nuclei (%): 51% and 53%
  Population Healthy Nuclei (%): 35% and 24% and 30%
  Population Hoechst High Intensity Objects (%): 16% and 29%
  Population Membrane Permeable-Phenotype (%): 34% and 14% and 27%
  Population Mitochondria Different-Phenotype (%): 78% and 85% and 72%
  Population Mitotic Cells (%): 0% and 5%
  Population Normal (%): 83% and 70%
  Population Pyknosed Nuclei (%): 20% and 24% and 15%
  Population Tubulin-Different-Phenotype (%): 34% and 32% and 54%
  Total Cell Count: 89 and 137 and 153

Reference: ChEMBL document CHEMBL4689842, “EUbOPEN Chemogenomics Library wave 1” (2021)
